Experimental data collected from several papers.
Lines come from different studies, so protocols differ.
Target: Citron Rho-interacting kinase (CIT, Homo sapiens, UniProt O14578)

CC1CCCN1c1nccc(-c2cnn3ncccc23)n1 (stereo not shown) — remaining binding (binding; 1 µM): 82%
COc1cnc(Nc2cccc(S(N)(=O)=O)c2)nc1N1CCN(c2ccccc2)C(=O)C1 — remaining binding (binding; competition with immobilised ligand; 1 µM): 100%
COc1ccnn2ncc(-c3ccnc(N(C)C)n3)c12 — remaining binding (binding; 1 µM): 95%
COc1cccc(CNC(=O)c2nc3scc(COCc4ccc(C(=O)O)cc4)c3c(=O)[nH]2)c1 — remaining binding (cell-free assay; competition with immobilised ligand; 1 µM): 100%
c1cncc(-c2cccc(Nc3nccc(NC4CCCCC4)n3)c2)c1 — remaining binding (binding; competition with immobilised ligand; 10 µM): 42%
FC(F)(F)Oc1cccc(-c2cnc3ccc(-c4ccncc4)nn23)c1 — remaining binding (cell-free assay; competition with immobilised ligand; 5 µM): 34%
COc1ncc2cc3ccccc3nc2c1C#N — remaining binding (cell-free assay; competition with immobilised ligand; 5 µM): 40%
CS(=O)(=O)N1CCCC(NC(=O)[C@H](CCC2CCCCC2)NC(=O)c2ccc(CNC(=O)c3cnc4ccccn34)cc2)C1 (stereo partly shown) — remaining binding (cell-free assay; competition with immobilised ligand; 0.1 µM): 100%
N[C@H]1CCN(c2nccc(-c3cnn4ncccc34)n2)C1 — remaining binding (binding; 1 µM): 100%
CC(=O)c1c(NS(C)(=O)=O)c2cc(-c3ccc(Cl)cc3)c(-c3ccc(Cl)cc3Cl)nc2n(C)c1=O — remaining binding (cell-free assay; competition with immobilised ligand; 1 µM): 96%
O=C(NCCCN1CCOCC1)c1ccc(Nc2nccc(-c3cc4ccccc4s3)n2)cc1 — remaining binding (binding; competition with immobilised ligand; 1 µM): 77%
CCN1CCN(Cc2ccc(C(=O)Nc3ccc(C)c(Oc4ccc5c(c4)CC(=O)N5)c3)cc2C(F)(F)F)CC1 — remaining binding (binding; competition with immobilised ligand; 1 µM): 65%
O=C(NCCCN1CCOCC1)c1ccc(Nc2ncc(Cl)c(-c3ccc(Cl)s3)n2)cc1 — remaining binding (binding; competition with immobilised ligand; 1 µM): 63%
F[C@@H]1CCN(c2nccc(-c3cnn4ncccc34)n2)C1 — remaining binding (binding; 1 µM): 75%
O=c1nc(-c2ccccn2)sc2ccccc12 — remaining binding (binding; competition with immobilised ligand; 1 µM): 100%
Cc1cnn2ncc(-c3ccnc(N(C)C)n3)c2c1 — remaining binding (binding; 1 µM): 82%
O=C(Nc1c[nH]nc1C(=O)NC1CCNCC1)c1cc(F)cc(F)c1 — remaining binding (binding; competition with immobilised ligand; 1 µM): 100%
CS(=O)(=O)c1cc(C2(NC(=O)c3cncc4c3cnn4-c3ccc(F)cc3)CC2)ccn1 — remaining binding (cell-free assay; competition with immobilised ligand; 1 µM): 100%
O=C(c1ccc(Nc2ncc(Cl)c(-c3cc4ccccc4s3)n2)cc1)N1CCC(N2CCCC2)CC1 — remaining binding (binding; competition with immobilised ligand; 1 µM): 30%
